The nature of data set [1]: Selectivity index, ratio of CC50 for MT4 cells to EC50 for HIV1 NL43 infected MT4 cells. Format: functional.
Data set [2] relates to Human immunodeficiency virus 1. Kind of data set: Antiviral activity against HIV1 NL43 in MT4 cells assessed as inhibition of viral induced cytopathic effect after 5 days by MTT method. The note with it: Human immunodeficiency virus 1, NL43, MT4, 120 h.
The nature of data set [3]: Cytotoxicity against MT4 cells after 4 days by MTT method. Format: cell-based. The note with it: human. A digest of the protocol: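 Mock-infected (noninfected) MT-4 cells, run in parallel with the antiviral test. Viable cells read by the MTT tetrazolium colorimetric method. […] Means ± SD from at least two experiments. The top concentration was limited where compounds precipitated in the culture medium.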
(Tetrazolium assays rely on reduction of a dye to a coloured formazan, in cell work by metabolically active cells.)

Data set [4] has as its system Human immunodeficiency virus 1. In words: Antiviral activity against HIV1 with reverse transcriptase K103N mutation in MT4 cells assessed as inhibition of viral induced cytopathic effect by MTT method. The note with it: Human immunodeficiency virus 1, MT4. Format: functional, organism-based. A digest of the protocol:
(§1)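 MT-4 cells infected with the HIV-1 NNRTI-resistant mutant strain. Viable cells scored at day 5 post-infection by the MTT tetrazolium colorimetric method. […] Values are means ± SD from at least two experiments.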
(In general: Damage to the host cells serves as the signal in cytopathic effect assays.)

Data set [5] concerns Human immunodeficiency virus 1. Kind of data set: Antiviral activity against HIV1 with reverse transcriptase Y181C mutation in MT4 cells assessed as inhibition of viral induced cytopathic effect by MTT method. Format: functional, organism-based. The note with it: Human immunodeficiency virus 1, MT4. A digest of the protocol: as §1
The subject of data set [6] is Human immunodeficiency virus 1. Kind of data set: Antiviral activity against HIV1 with reverse transcriptase Y188L mutation in MT4 cells assessed as inhibition of viral induced cytopathic effect by MTT method. The note with it: Human immunodeficiency virus 1, MT4. Format: functional, organism-based. A digest of the protocol: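 MT-4 cells infected with the HIV-1 NNRTI-resistant mutant strain. Viable cells scored at day 5 post-infection by the MTT tetrazolium colorimetric method. Values are means ± SD from at least two experiments.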

A short description of data set [7]: Resistance index, Ratio of EC50 for drug-resistant HIV1 with RT IRLL98 mutation in MT4 cells to EC50 for HIV1 NL43 in MT4 cells.
The subject of data set [8] is Human immunodeficiency virus 1. In words: Antiviral activity against HIV1 with reverse transcriptase IRLL98 mutation in MT4 cells assessed as inhibition of viral induced cytopathic effect by MTT method. Format: functional, organism-based. The note with it: Human immunodeficiency virus 1, MT4.
Data set [9] is described as follows: Resistance index, Ratio of EC50 for drug-resistant HIV1 with RT Y181C mutation in MT4 cells to EC50 for HIV1 NL43 in MT4 cells.
The target of data set [10] is Human immunodeficiency virus type 1 reverse transcriptase (Human immunodeficiency virus 1, UniProt Q72547, V106A). In words: Inhibition of HIV1 reverse transcriptase V106A mutant.

What is called EC50 is the midpoint of the concentration-response curve. For orientation: CC50 means the concentration that lowers cell viability or growth by half. A lower CC50 goes with greater toxicity to the cells. For `Cc1c(Cc2c(F)cccc2F)nc(N2CCC3(CC2)OCCO3)[nH]c1=O`, the “Ratio CC50/EC50” value in data set [1] is over 101. Further, the EC50 in data set [2] was 0.65 µM. In addition, in [3], the CC50 at 96 h was over 66 µM.
For the compound `O=c1cc(Cc2c(F)cccc2N2CCCC2)nc(N2CCCC2)[nH]1`, the “Ratio CC50/EC50” value in data set [1] is recorded as over 103. Besides, in data set [2], the EC50 turned out to be 0.71 µM. This compound also showed a CC50 at 96 h in data set [3] of over 73 µM.
In the case of `CC1CCCCN1c1nc(Cc2c(F)cccc2F)cc(=O)[nH]1` (configuration not stated), the “Ratio CC50/EC50” value in data set [1] is reported as over 729. Further, the EC50 is over 10 µM in data set [4]; 1.14 µM in data set [5]; 0.107 µM in data set [2]; over 10 µM in [6]; 3 µM in data set [8]. For the same compound, the results for the “Ratio EC50” value in data set [7] and in data set [9] were 28 and 11, respectively. This compound showed a CC50 at 96 h in data set [3] of over 78 µM.
`O=C1Nc2ccc(Cl)cc2C(C#CC2CC2)(C(F)(F)F)O1` (single isomer, unassigned) [EFAVIRENZ]: the EC50 in [4] was found to be 0.09 µM; in data set [5], 0.006 µM; in [6], 0.23 µM; in data set [8], 0.08 µM. The compound further had a CC50 at 96 h in [3] of over 0.3 µM.
One may read the Ki as a dissociation constant, usually derived from enzyme kinetics or from competition with a known ligand. Take `Cc1c(Cc2c(F)cccc2F)nc(N2CCC(C)CC2)[nH]c1=O`: in data set [1], the “Ratio CC50/EC50” value is over 750. Further, in data set [10], the Ki came to 0.5 µM. In addition, the EC50 was over 10 µM in data set [4], 0.1 µM in [2], over 10 µM in [6] and over 10 µM in [8]. The CC50 at 96 h in [3] was over 75 µM.
Consider `O=c1cc(Cc2c(F)cccc2F)nc(-n2cccc2)[nH]1`, for which the “Ratio CC50/EC50” value in data set [1] is over 5. Besides, in data set [2], the EC50 came out at 17.3 µM. The CC50 at 96 h in data set [3] was over 87 µM.
Turning to `CC1CCN(c2nc(Cc3c(F)cccc3F)cc(=O)[nH]2)CC1`, the “Ratio CC50/EC50” value in [1] is over 2229. Further, the EC50 in data set [4] is over 10 µM; in [5], 1.29 µM; in data set [2], 0.035 µM; in data set [6] it was over 10 µM; in data set [8], 4.6 µM. Also, the “Ratio EC50” value amounted to 131 in data set [7] and 37 in data set [9]. Moreover, in data set [3], the CC50 at 96 h is over 78 µM.
Turning to `CCN(C)c1nc(Cc2c(F)cccc2F)cc(=O)[nH]1`, the “Ratio CC50/EC50” value in data set [1] is reported as over 6846. In addition, the EC50 in data set [4] was over 10 µM; in data set [5] it was 0.5 µM; in data set [2], 0.013 µM; in [6], over 10 µM; in data set [8] it was 2 µM. Besides, the entries for the “Ratio EC50” value in [7] and in data set [9] were 154 and 38, respectively. The compound further registered a CC50 at 96 h in [3] of over 89 µM.
As to `Cc1c(C(C)c2c(Cl)cccc2Cl)nc(N(C)C)[nH]c1=O` (configuration not stated), the “Ratio CC50/EC50” value in data set [1] stood at 1167. The EC50 in data set [2] came to 0.03 µM. This compound also registered a CC50 at 96 h in data set [3] of 35 µM.
For `CCCN(CCC)c1nc(Cc2c(F)cccc2F)c(C)c(=O)[nH]1` the same measures were over 35, 2.09 µM and over 74 µM.
Taken in the same sequence, the figures for `Cc1c(C(C)c2c(F)cccc2F)nc(N2CCCCCC2)[nH]c1=O` (configuration not stated) were over 8000, 0.009 µM and over 72 µM.
For `CCCN(C)c1nc(Cc2c(F)cccc2F)cc(=O)[nH]1` the same measures were 9444, 0.009 µM and 85 µM.
Consider `Cc1c(Cc2c(F)cccc2F)nc(N(C)c2ccccc2)[nH]c1=O`, for which the “Ratio CC50/EC50” value in [1] is given as over 849. In addition, the EC50 in [2] turned out to be 0.086 µM. In data set [3], this compound had a CC50 at 96 h of over 73 µM.
`Cc1c(C(C)c2ccccc2F)nc(N(C)C)[nH]c1=O` (configuration not stated): in [1], the “Ratio CC50/EC50” value stood at 7333. Besides, in [2], the EC50 turned out to be 0.006 µM. Besides, the CC50 at 96 h in [3] turned out to be 44 µM.
For `CCN(CC)c1nc(Cc2c(F)cccc2F)cc(=O)[nH]1` the same measures were over 639, 0.133 µM and over 85 µM.
Regarding `Cc1c(Cc2c(F)cccc2F)nc(N2CCCC(C)C2)[nH]c1=O` (configuration not stated), in [1], the “Ratio CC50/EC50” value is given as over 4167. In addition, the EC50 in data set [4] is over 10 µM; in [5], 0.57 µM; in [2], 0.018 µM; in data set [6], over 10 µM; in data set [8], 2.1 µM. Further, the “Ratio EC50” value in data set [7] was 117; in data set [9], 32. In addition, the CC50 at 96 h in data set [3] is over 75 µM.
For `O=c1cc(Cc2c(F)cccc2F)nc(N2CCC3(CC2)OCCO3)[nH]1`, the “Ratio CC50/EC50” value in data set [1] was over 31. Besides, the EC50 in data set [2] was 2.22 µM. The compound also showed a half-maximal cytotoxic concentration (CC50) at 96 h in [3] of over 69 µM.
Turning to `CCCN(CCC)c1nc(Cc2c(F)cccc2F)cc(=O)[nH]1`, the “Ratio CC50/EC50” value in data set [1] is over 44. Further, the EC50 in [2] came out at 1.78 µM. Also, the CC50 at 96 h in data set [3] is over 78 µM.
Taken in the same sequence, the figures for `CCN(CC)c1nc(Cc2c(F)cccc2F)c(C)c(=O)[nH]1` were over 2700, 0.03 µM and over 81 µM.
`CC(C)N(C)c1nc(Cc2c(F)cccc2F)cc(=O)[nH]1`: the “Ratio CC50/EC50” value in [1] stood at 10625. For the same compound, the EC50 was over 10 µM in data set [4]; 0.03 µM in data set [5]; 0.008 µM in [2]; over 10 µM in data set [6]; 0.18 µM in data set [8]. The “Ratio EC50” value is 22 in data set [7] and 4 in [9]. The midpoint of cytotoxicity in [3], the CC50 at 96 h, lay at 85 µM.
`O=c1cc(Cc2c(F)cccc2F)nc(N2CCCCCC2)[nH]1`: the “Ratio CC50/EC50” value in data set [1] is recorded as over 3545. The EC50 was over 10 µM in [4]; 0.43 µM in data set [5]; 0.022 µM in data set [2]; over 10 µM in data set [6]; 1.4 µM in [8]. Also, the “Ratio EC50” value in [7] amounted to 64; in data set [9], 19. The same compound registered a CC50 at 96 h in data set [3] of over 78 µM.
For the compound `O=c1cc(Cc2c(F)cccc2F)nc(N2CCCC2)[nH]1`, the “Ratio CC50/EC50” value in data set [1] is over 925. The EC50 in [4] was over 10 µM; in [5], over 10 µM; in [2] it was 0.093 µM; in [6], over 10 µM; in [8], over 10 µM. For the same compound, the CC50 at 96 h in data set [3] was over 86 µM.
For `Cc1c(Cc2c(F)cccc2N2CCCC2)nc(N2CCCC2)[nH]c1=O`, the “Ratio CC50/EC50” value in data set [1] was over 113. Moreover, in data set [10], affinity was put at a Ki of 0.5 µM. Besides, the EC50 in [2] came out at 0.62 µM. In addition, in data set [3], the CC50 at 96 h is over 70 µM.
As for `CC1CCCN(c2nc(Cc3c(F)cccc3F)cc(=O)[nH]2)C1` (configuration not stated), the “Ratio CC50/EC50” value in [1] is on record as over 2437. The EC50 in data set [4] was over 10 µM; in [5], 0.43 µM; in [2] it was 0.032 µM; in [6], over 10 µM; in [8] it was 1.8 µM. Also, the “Ratio EC50” value amounted to 56 in data set [7] and 13 in [9]. The CC50 at 96 h in [3] was over 78 µM.
Consider `Cc1c(Cc2c(F)cccc2F)nc(N2CCCCC2C)[nH]c1=O` (configuration not stated), for which the “Ratio CC50/EC50” value in [1] is listed as 8333. Further, the EC50 in data set [4] was over 10 µM; in data set [5], 0.14 µM; in [2], 0.009 µM; in data set [6], over 10 µM; in [8], 1.4 µM. In addition, the “Ratio EC50” value in [7] is listed as 156; in data set [9], 16. For the same compound, the CC50 at 96 h in data set [3] was 75 µM.
Regarding `Cc1c(Cc2c(F)cccc2F)nc(N2CCCC2)[nH]c1=O`, the “Ratio CC50/EC50” value in data set [1] is given as over 2562. Besides, the EC50 was over 10 µM in [4]; 5.15 µM in data set [5]; 0.032 µM in data set [2]; over 10 µM in [6]; over 10 µM in data set [8]. The “Ratio EC50” value in [9] is on record as 161. The CC50 at 96 h in [3] is over 82 µM.

These data come from ChEMBL document CHEMBL1137561 (J Med Chem, 2007).
